Series [1] deals with Mus musculus. Description: Analgesic activity in sc dosed ddY mouse assessed as inhibition of acetic acid-induced abdominal stretching pretreated for 30 mins followed by acetic acid challenge measured for 5 to 20 mins. Type of series: functional. The following applies: Abdomen. In outline:
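Compound suspended in 1% gum arabic, given sc to mice; 30 min later 0.6% acetic acid ip at 0.1 mL/10 g body weight. Mouse counted protected if no stretching from 5 to 20 min after acid; ED50 by Litchfield–Wilcoxon method.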

Series [2] relates to Rattus norvegicus. Description: Antiinflammatory activity in Wistar rat assessed as inhibition of carrageenan-induced paw edema at 100 mg/kg, po pretreated for 30 mins followed by carrageenan challenge measured after 3 hrs relative to control. Type of series: functional. In outline: (§1)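 Male Wistar rats (120-150 g), six per group, dosed orally with compound suspended in 1% gum arabic; 30 min later 0.1 mL 1% carrageenan injected sc into hind paw plantar surface. Edema measured at 3 h; percent inhibition calculated against carrageenan-only animals.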

Series [3] concerns Rattus norvegicus. Description: Antiinflammatory activity in Wistar rat assessed as inhibition of carrageenan-induced paw edema at 50 mg/kg, po pretreated for 30 mins followed by carrageenan challenge measured after 3 hrs relative to control. Type of series: functional. A digest of the protocol:
as §1
(The carrageenan paw model is a standard test of acute inflammation.)

Series [4] concerns Rattus norvegicus. The series can be described thus: Antiinflammatory activity in Wistar rat assessed as inhibition of carrageenan-induced paw edema at 25 mg/kg, po pretreated for 30 mins followed by carrageenan challenge measured after 3 hrs relative to control. Type of series: functional. In outline: as §1
Series [5] in a line: Acute toxicity in ip dosed ddY mouse measured after 72 hrs. The class given is organism-based. The following applies: in vivo.

Where only a bound is given, the exact number is not on record here.

With `CCOc1c(N2CCOCC2)cnn(C(C)C)c1=O`, the ED50 (commonly the midpoint of the dose-response relation) in series [1] is greater than 100 mg/kg. The inhibition in vivo (as a rule, the relative decrease from the control value, in per cent) at 100 mg/kg in series [2] amounted to 22.2%. Besides, the inhibition in vivo at 50 mg/kg in series [3] stood at 2.1%.

With `CCOc1c(N2CCOCC2)cn[nH]c1=O`, in series [1], the median effective dose (ED50) is greater than 100 mg/kg. Further, the inhibition in vivo at 100 mg/kg in series [2] is 9.2%.

On to `CCOc1c(N2CCCCC2)cnn(C)c1=O`, for which the 50% effective dose (ED50) in series [1] was 86 mg/kg. The inhibition in vivo at 100 mg/kg in series [2] is 14.1%. For the same molecule, the inhibition in vivo at 50 mg/kg in series [3] was -5.4%.

Take `CC(C)Oc1c(N2CCOCC2)cnn(C)c1=O`: the ED50 in series [1] was determined as 86 mg/kg. Also, the inhibition in vivo at 100 mg/kg in series [2] worked out at 7.2%.

For `c1ccnnc1` [PYRIDAZINE], the median effective dose (ED50) in series [1] was greater than 100 mg/kg. Besides, the inhibition in vivo at 100 mg/kg in series [2] was -2.4%.

On to `CCOc1ccnn(C)c1=O`, for which the median effective dose (ED50) in series [1] was greater than 100 mg/kg. Moreover, the inhibition in vivo at 100 mg/kg in series [2] was -12.2%.

Turning to `Cn1ncccc1=O`, the ED50 in series [1] is 65 mg/kg. Also, the inhibition in vivo at 100 mg/kg in series [2] came to 4.5%.

`COc1c(N2CCOCC2)cnn(C)c1=O`: the 50% effective dose (ED50) in series [1] came out at 72 mg/kg. Further, in series [2], the inhibition in vivo at 100 mg/kg was 43.4%. The inhibition in vivo at 50 mg/kg in series [3] worked out at 23.2%. Besides, the inhibition in vivo at 25 mg/kg in series [4] came to 11%. In addition, the LD50 (as a rule, the dose expected to kill half of the subjects tested) at 72 h in series [5] came out at 600 mg/kg.

On to `CCOc1c(NC)cnn(C)c1=O`, for which the median effective dose (ED50) in series [1] amounted to 55 mg/kg. Moreover, the inhibition in vivo at 100 mg/kg in series [2] was determined as 31.1%. Besides, in series [3], the inhibition in vivo at 50 mg/kg came out at 4.5%. Further, the inhibition in vivo at 25 mg/kg in series [4] was -1.1%. This molecule also returned a 50% lethal dose (LD50) at 72 h in series [5] of 400 mg/kg.

`CCCCCOc1c(N2CCOCC2)cnn(C)c1=O`: in series [1], the ED50 was determined as 29 mg/kg. The inhibition in vivo at 100 mg/kg in series [2] worked out at 20.7%. Further, the inhibition in vivo at 50 mg/kg in series [3] amounted to 2.4%. In series [5], this molecule had a median lethal dose (LD50) at 72 h of 420 mg/kg.

As for `CCOc1c(N(CC)CC)cnn(C)c1=O`, the ED50 in series [1] was 70 mg/kg. Besides, the inhibition in vivo at 100 mg/kg in series [2] came to 32.5%. For the same molecule, the inhibition in vivo at 50 mg/kg in series [3] was found to be 1.7%.

For the molecule `CCOc1c(N2CCOCC2)cnn(CC)c1=O`, the 50% effective dose (ED50) in series [1] was 95 mg/kg. Further, the inhibition in vivo at 100 mg/kg in series [2] was 58.4%. Further, in series [3], the inhibition in vivo at 50 mg/kg worked out at 25.4%. Further, the inhibition in vivo at 25 mg/kg in series [4] amounted to 8.3%. The molecule further displayed an LD50 at 72 h in series [5] of 380 mg/kg.

`C=CCn1ncc(N2CCOCC2)c(OCC)c1=O`: in series [1], the 50% effective dose (ED50) worked out at 18 mg/kg. The inhibition in vivo at 100 mg/kg in series [2] was 23.5%. In addition, the inhibition in vivo at 50 mg/kg in series [3] is 1.2%. Also, the median lethal dose (LD50) at 72 h in series [5] turned out to be 550 mg/kg.

Turning to `Cn1ncc(Cl)c(Cl)c1=O`, in series [1], the 50% effective dose (ED50) is greater than 100 mg/kg. For the same molecule, the inhibition in vivo at 100 mg/kg in series [2] was determined as 23.2%. The inhibition in vivo at 50 mg/kg in series [3] is -8.9%.

As for `CCOc1c(N(C)C)cnn(C)c1=O`, the median effective dose (ED50) in series [1] was 86 mg/kg. Further, in series [2], the inhibition in vivo at 100 mg/kg was 49.5%. Besides, in series [3], the inhibition in vivo at 50 mg/kg was determined as 30.7%. Moreover, the inhibition in vivo at 25 mg/kg in series [4] came out at 27.5%. The LD50 at 72 h in series [5] was determined as 305 mg/kg.

Regarding `Cn1ncc(N2CCOCC2)c(O)c1=O`, the median effective dose (ED50) in series [1] is greater than 100 mg/kg. Moreover, the inhibition in vivo at 100 mg/kg in series [2] was found to be 16.6%. Besides, the inhibition in vivo at 50 mg/kg in series [3] is 8.2%.

`Cc1c(N(C)C)c(=O)n(-c2ccccc2)n1C` [AMINOPYRINE]: the ED50 in series [1] was 46 mg/kg. Moreover, in series [2], the inhibition in vivo at 100 mg/kg is 48.2%. In addition, the inhibition in vivo at 50 mg/kg in series [3] stood at 25%. Besides, the inhibition in vivo at 25 mg/kg in series [4] stood at 11%. This molecule showed an LD50 at 72 h in series [5] of 420 mg/kg.

In the case of `CCOc1c(N2CCCC2)cnn(C)c1=O`, the ED50 in series [1] is greater than 100 mg/kg. The inhibition in vivo at 100 mg/kg in series [2] came to 23%. Moreover, in series [3], the inhibition in vivo at 50 mg/kg was -2.3%.

Take `CCCCn1ncc(N2CCOCC2)c(OCC)c1=O`: in series [1], the 50% effective dose (ED50) was greater than 100 mg/kg. Moreover, in series [2], the inhibition in vivo at 100 mg/kg is 18.3%.

For `C=CCOc1c(N2CCOCC2)cnn(C)c1=O`, in series [1], the ED50 is 90 mg/kg. For the same molecule, the inhibition in vivo at 100 mg/kg in series [2] was 17.4%. For the same molecule, the inhibition in vivo at 50 mg/kg in series [3] turned out to be 5.2%.

Consider `CCCCC1C(=O)N(c2ccccc2)N(c2ccccc2)C1=O` [PHENYLBUTAZONE], for which the ED50 in series [1] is greater than 100 mg/kg. Moreover, the inhibition in vivo at 100 mg/kg in series [2] stood at 40.6%. Further, in series [3], the inhibition in vivo at 50 mg/kg is 35%. Besides, the inhibition in vivo at 25 mg/kg in series [4] turned out to be 18%. The same molecule showed an LD50 at 72 h in series [5] of 420 mg/kg.

Turning to `CCCOc1c(N2CCOCC2)cnn(C)c1=O`, the 50% effective dose (ED50) in series [1] is 23 mg/kg. Also, the inhibition in vivo at 100 mg/kg in series [2] is 34.9%. Besides, in series [3], the inhibition in vivo at 50 mg/kg was 32.4%. For the same molecule, the inhibition in vivo at 25 mg/kg in series [4] was 4.5%. This molecule gave an LD50 at 72 h in series [5] of 500 mg/kg.

`CCOc1c(N2CCSCC2)cnn(C)c1=O`: in series [1], the ED50 was greater than 100 mg/kg. The inhibition in vivo at 100 mg/kg in series [2] came out at 11.8%. In addition, the inhibition in vivo at 50 mg/kg in series [3] turned out to be 6.2%.

Turning to `CCOc1c(Nc2ccccc2)cnn(C)c1=O`, the 50% effective dose (ED50) in series [1] amounted to 36 mg/kg. Besides, the inhibition in vivo at 100 mg/kg in series [2] amounted to 4.9%.

With `CCCNc1cnn(C)c(=O)c1OCC`, the ED50 in series [1] worked out at 72 mg/kg. Further, in series [2], the inhibition in vivo at 100 mg/kg was 38%. Also, the inhibition in vivo at 50 mg/kg in series [3] is 8%. In series [4], the inhibition in vivo at 25 mg/kg is 2%.

In the case of `Cn1ncc(O)c(Cl)c1=O`, in series [1], the ED50 was greater than 100 mg/kg. Further, the inhibition in vivo at 100 mg/kg in series [2] is -5.8%.

In the case of `CCOc1c(N2CCN(C)CC2)cnn(C)c1=O`, in series [1], the 50% effective dose (ED50) amounted to 82 mg/kg. Also, in series [2], the inhibition in vivo at 100 mg/kg turned out to be 12.3%. Also, in series [3], the inhibition in vivo at 50 mg/kg amounted to 10.2%.

For `CCOc1c(N2CCOCC2)cnn(C)c1=O` [EMORFAZONE], in series [1], the 50% effective dose (ED50) turned out to be 41 mg/kg. Besides, the inhibition in vivo at 100 mg/kg in series [2] came out at 55%. Further, in series [3], the inhibition in vivo at 50 mg/kg is 38.8%. Also, in series [4], the inhibition in vivo at 25 mg/kg turned out to be 20.2%. The 50% lethal dose (LD50) at 72 h in series [5] was 700 mg/kg.

For `O=c1cccn[nH]1`, in series [1], the ED50 is greater than 100 mg/kg. Further, the inhibition in vivo at 100 mg/kg in series [2] was 6.3%.

Take `CCCn1ncc(N2CCOCC2)c(OCC)c1=O`: the ED50 in series [1] was greater than 100 mg/kg. The inhibition in vivo at 100 mg/kg in series [2] is 32.4%. Also, the inhibition in vivo at 50 mg/kg in series [3] was determined as 3.5%.

For `Cn1ncc(N2CCOCC2)c(Cl)c1=O`, the ED50 in series [1] stood at 35 mg/kg. Further, the inhibition in vivo at 100 mg/kg in series [2] is 38.9%. Also, in series [3], the inhibition in vivo at 50 mg/kg worked out at 32.2%. Also, the inhibition in vivo at 25 mg/kg in series [4] was 15.2%. The molecule also returned an LD50 at 72 h in series [5] of 75 mg/kg.

As for `CCCCOc1c(N2CCOCC2)cnn(C)c1=O`, in series [1], the ED50 turned out to be 41 mg/kg. In series [2], the inhibition in vivo at 100 mg/kg stood at 28.8%. Moreover, the inhibition in vivo at 50 mg/kg in series [3] is -2.8%. This molecule gave a 50% lethal dose (LD50) at 72 h in series [5] of 440 mg/kg.

Turning to `C=CCN(CC=C)c1cnn(C)c(=O)c1OCC`, the ED50 in series [1] was 82 mg/kg. For the same molecule, in series [2], the inhibition in vivo at 100 mg/kg was 12.9%. Besides, the inhibition in vivo at 50 mg/kg in series [3] was -5.2%.

For `C/C=C/n1ncc(N2CCOCC2)c(OCC)c1=O`, the ED50 in series [1] is greater than 100 mg/kg. Also, the inhibition in vivo at 100 mg/kg in series [2] stood at 3.1%.

In the case of `Cn1ncc(N2CCOCC2)cc1=O`, in series [1], the ED50 is greater than 100 mg/kg. For the same molecule, in series [2], the inhibition in vivo at 100 mg/kg is -5.6%.

Values taken from ChEMBL document CHEMBL3227987, “A new nonsteroidal analgesic-antiinflammatory agent. Synthesis and activity of 4-ethoxy-2-methyl-5-morpholino-3(2H)-pyridazinone and related compounds” (J Med Chem, 1979).
